Test results reported in PMC7305479 (Russian Journal of Bioorganic Chemistry, 2020).

Legend:
[1] = test system: influenza virus strain A/PR/8/34 (H1N1); assay: organism not typed; type: cell-based, Influenza A virus (IVA); details: for SI (selectivity index, CC50/EC50): Influenza A virus, MDCK cells
[2] = test system: parainfluenza type 3 strain v2932; assay: microbe, parasite or virus in culture; type: cell-based, Human parainfluenza virus type 3 (PIV-3); details: for SI (selectivity index, CC50/EC50): PIV-3, HEp-2 cells
[3] = test system: respiratory syncytial virus A2; assay: Antiviral activity against respiratory syncytial virus in HEp-2 culture; type: cell-based, Human respiratory syncytial virus (RSV); details: for SI (selectivity index, CC50/EC50): RSV, HEp-2 cells
Outline: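 HEp-2 monolayers infected with 10-fold dilutions (10–1–10–7) of RSV A2. Test compound was pre-applied 1 h in 3-fold dilutions, starting from the CC50-level concentration made from a 2000 µg/mL DMSO stock. It was re-added at double concentration with virus for 1 h, then washed out and re-applied for 6 days at 37°C, 5% CO2. Read-out was acetone-fixed cell-ELISA (TMB, OD 450 nm), with Reed–Muench titers.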

MDCK cell culture = assay: Cytotoxicity measurement; type: cell-based
Outline: (§1)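 Test compound was diluted 2-fold in medium from 2000 µg/mL DMSO stocks and applied to washed monolayers for 24 h at 37°C, 5% CO2. Cells were PBS-washed, then given MTT ([…] in medium) for 1.5 h. The product was dissolved in 96% ethanol and OD read at 535 nm. CC50 was derived from the data by curve analysis.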

HEp-2 culture = assay: Cytotoxicity measurement; type: cell-based; details: for CC50: MTT, 24 h
Outline: as §1

[4] = test system: broad spectrum of enveloped viruses; details: cited from earlier work
Cytotoxicity measurement [5] = type: cell-based; details: dog, MDCK cells
Outline: as §1

Cytotoxicity measurement [6] = type: cell-based; details: human, HEp-2 cells
Outline: as §1

herpes simplex type 1 = details: cited from earlier work
tick-borne encephalitis = details: cited from earlier work
Solubility = type: physicochemical
[7] = human respiratory syncytial virus, HEp-2

`O=c1[nH]c(=O)n([C@@H]2O[C@H](CO)[C@@H](O)[C@@H]2O)cc1C#Cc1ccc2c3cccc4cccc(c5cccc1c52)c43` [aUY11 (II), 5-(perylen-3-ylethynyl)-arabino-uridine] gave an EC50 ([1]; Influenza A virus A/PR/8/34 (H1N1) in MDCK cells) of 5.2 ± 0.4 µM, an EC50 ([2]; PIV-3 strain v2932 in HEp-2 cells) of 1300 ± 300 nM and an EC50 ([3]; RSV A2 in HEp-2 cells) of 2300 ± 100 nM. It also gave a CC50 (MDCK cell culture; MDCK cell culture (IVA columns), MTT, 24 h) of 894 ± 23 µM, a CC50 (HEp-2 culture; HEp-2 culture (PIV-3 columns)) of 998 ± 59 µM and a CC50 (HEp-2 culture; HEp-2 culture (RSV columns)) of 998 ± 59 µM. For the same molecule, the “antiviral activity (in words)” value [4] was “highly active”.
With `CC(C)(C)C(=O)OCn1c(=O)c(C#Cc2ccc3c4cccc5cccc(c6cccc2c63)c54)cn(CC(=O)O)c1=O` [cm1pUY11 (III), 1-carboxymethyl-3-pivaloyloxymethyl-5-(perylen-3-ylethynyl)uracil] the “SI (selectivity index, CC50/EC50)” value [1] was 68, the EC50 ([1]; MDCK) was 0.5 ± 0.02 µM and the EC50 ([2]; Human respirovirus 3, HEp-2) was 4300 ± 200 nM. For the same molecule, the “SI (selectivity index, CC50/EC50)” value [2] was 10, the “SI (selectivity index, CC50/EC50)” value [3] was 24 and the EC50 [3, 7] was 1900 ± 100 nM. The CC50 at 24 h (Cytotoxicity measurement [5]) was 34 ± 1.9 µM, the “cytotoxic properties (in words)” value (MDCK cell culture; MDCK cell culture, compared with the other three compounds) was “significantly more pronounced cytotoxic properties” and the CC50 at 24 h (Cytotoxicity measurement [6]) was 45 ± 3.4 µM. For the same molecule, the “cytotoxic properties (in words)” value (HEp-2 culture; HEp-2 cell culture, compared with the other three compounds) was “significantly more pronounced cytotoxic properties”, the “antiviral activity (in words)” value (herpes simplex type 1) was “activity” and the “antiviral activity (in words)” value (tick-borne encephalitis) was “activity”.
With `O=c1[nH]c(=O)n([C@H]2C[C@H](O)[C@@H](CO)O2)cc1C#Cc1ccc2c3cccc4cccc(c5cccc1c52)c43` [dUY11 (I), 5-(perylen-3-ylethynyl)-2′-deoxy-uridine] the “SI (selectivity index, CC50/EC50)” value [1] was 180, the EC50 ([1]; MDCK) was 2.7 ± 0.7 µM and the EC50 ([2]; Human respirovirus 3, HEp-2) was 2200 ± 500 nM. For the same molecule, the “SI (selectivity index, CC50/EC50)” value [2] was 270, the “SI (selectivity index, CC50/EC50)” value [3] was 330 and the EC50 [3, 7] was 1800 ± 200 nM. The CC50 at 24 h (Cytotoxicity measurement [5]) was 492 ± 56 µM, the CC50 at 24 h (Cytotoxicity measurement [6]) was 598 ± 44 µM and the “antiviral activity (in words)” value [4] was “highly active”.
With `O=c1[nH]c(=O)n([C@@H]2O[C@H](CO)[C@@H](O)[C@H]2O)cc1C#Cc1ccc2c3cccc4cccc(c5cccc1c52)c43` [rUY11 (IV), 5-(Perylen-3-ylethynyl)uridine] the “SI (selectivity index, CC50/EC50)” value [1] was 100, the EC50 ([1]; MDCK) was 6.4 ± 1.2 µM and the EC50 ([2]; Human respirovirus 3, HEp-2) was 2900 ± 400 nM. The “SI (selectivity index, CC50/EC50)” value [2] was 210, the “SI (selectivity index, CC50/EC50)” value [3] was 84 and the EC50 [3, 7] was 7100 ± 200 nM. The CC50 at 24 h (Cytotoxicity measurement [5]) was 658 ± 34 µM, the CC50 at 24 h (Cytotoxicity measurement [6]) was 599 ± 23 µM and the “solubility in DMSO” value (Solubility; DMSO) was “fairly soluble”. For the same molecule, the solubility in water (Solubility; water) was “only slightly soluble”.
